Laboratory results published in ChEMBL document CHEMBL5346918, “Design, synthesis and biological evaluation of Nucleosidic CD99 inhibitors that selectively reduce Ewing sarcoma viability” (Eur J Med Chem, 2023).
The source made the active and inactive calls. The calls are words filed in the database; no cut-off is given here.

Legend:
[1] = Cytotoxicity against human HEK293 cells assessed as reduction in cell viability incubated for 48 hrs by CellTiter-Blue reagent based […] assay; type: toxicity
How it was run: (§1)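 Cells grown in their own media at 37 °C, 5% CO2, mycoplasma-tested. At 60–80% confluency, treated 48 h with a range of concentrations made in medium. CellTiter-Blue added for 3–5 h at 37 °C, fluorescence read at ex 560/em 590 nm. IC50 from nonlinear regression (log(inhibitor) vs normalized response); mean ± SD of duplicate or triplicate determinations.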

TC-32 [2] = assay: Induction of apoptosis in human TC-32 cells assessed as increase in hypodiploid subG1 population at 10 to 40 uM incubated for 48 hrs by propidium iodide staining based flow cytometry; type: functional, cell-based; settings: dose 10-40 µM
How it was run: (§2)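 Treatment same as the apoptosis blots (48 h; 0.1–0.4 μM or 10–40 μM). Adherent cells trypsinized and pooled with floating cells, then washed in PBS. Fixed in ice-cold 70% ethanol 1 h on ice, rehydrated, RNase A 100 μg/mL. Stained with propidium iodide at 50 μg/mL final for 1 h on ice. Sub-G1 fraction read by flow cytometry.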

PC-3 = assay: Cytotoxicity against human PC-3 cells assessed as reduction in cell viability incubated for 48 hrs by CellTiter-Blue reagent based […] assay; type: functional; settings: PC-3, 48 h; how it was run: as §1
A549 = assay: Cytotoxicity against human A549 cells assessed as reduction in cell viability incubated for 48 hrs by CellTiter-Blue reagent based […] assay; type: functional; settings: A549, 48 h
U2OS [3] = assay: Induction of apoptosis in human U2OS cells assessed as caspase-3 cleavage at 10 to 40 uM incubated for 48 hrs by western blot analysis; type: functional, cell-based; settings: dose 10-40 µM
How it was run: (§3)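 Cells treated 48 h with three concentrations per agent (0.1, 0.2 or 0.4 μM for one; 10, 20 or 40 μM for another). Total cell lysates immunoblotted for PARP and caspase 3 and their cleaved products. Actin used as loading control and for normalization. ECL signal imaged on PVDF, bands quantified by densitometry.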

[4] = Cytotoxicity against human COG-E-352 cells assessed as reduction in cell viability incubated for 48 hrs by CellTiter-Blue reagent based […] assay; type: functional; settings: COG-E-352, 48 h; how it was run: as §1
CD99 antigen [5] = target: T1, CD99 antigen (Homo sapiens, UniProt P14209); assay: Binding affinity to N-terminal biotin-tagged recombinant human CD99 extracellular domain (23 to 122 residues) expressed in Escherichia coli BL21(DE3) assessed as dissociation rate constant by surface plasmon resonance analysis
T1 sequence (P14209 whole entry): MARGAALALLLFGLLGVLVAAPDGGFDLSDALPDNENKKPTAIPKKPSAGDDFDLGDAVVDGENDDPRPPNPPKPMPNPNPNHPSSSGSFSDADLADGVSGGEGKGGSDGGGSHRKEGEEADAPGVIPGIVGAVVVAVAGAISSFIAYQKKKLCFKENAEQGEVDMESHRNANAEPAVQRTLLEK
How it was run: (§4)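 Bacterially expressed recombinant CD99 extracellular domain amine-coupled to CM5 chip (10 mM sodium acetate pH 4.0, ~3500 RU). Analytes injected at various concentrations in PBS-P pH 7.4 + 1% DMSO at 50 μL/min. Contact time 60 s, dissociation 300 s, regeneration with 15 s H3PO4 pulse. Duplicate injections; sensorgrams fitted to 1:1 kinetic model.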

[6] = Cytotoxicity against human A4573 cells assessed as reduction in cell viability incubated for 48 hrs by CellTiter-Blue reagent based […] assay; type: functional; settings: A4573, 48 h
How it was run: (§5)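 Cells seeded and grown to 60–80% confluency (usually 18–24 h), then treated 48 h with a range of concentrations prepared in each line's medium. CellTiter-Blue reagent added at the end of treatment and incubated 3–5 h at 37 °C, 5% CO₂. Fluorescence read at 560 nm excitation and 590 nm emission. IC50 from nonlinear regression, log(inhibitor) vs. normalized response.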

[7] = Cytotoxicity against human SK-ES cells assessed as reduction in cell viability incubated for 48 hrs by CellTiter-Blue reagent based […] assay; type: functional; how it was run: as §1
TC-32 [8] = assay: Cytotoxicity against human TC-32 cells assessed as reduction in cell viability incubated for 48 hrs by CellTiter-Blue reagent based […] assay; type: functional; settings: TC-32, 48 h; how it was run: as §5
[9] = Cytotoxicity against human STA-ET-7.2 cells assessed as reduction in cell viability incubated for 48 hrs by CellTiter-Blue reagent based […] assay; type: functional; settings: STA-ET-7.2, 48 h
U2OS [10] = assay: Induction of apoptosis in human U2OS cells assessed as PARP cleavage at 10 to 40 uM incubated for 48 hrs by western blot analysis; type: functional, cell-based; settings: dose 10-40 µM; how it was run: as §3
[11] = Cytotoxicity against human TC71 cells assessed as reduction in cell viability incubated for 48 hrs by CellTiter-Blue reagent based […] assay; type: functional; settings: TC-71, 48 h; how it was run: as §5
RD = assay: Cytotoxicity against human RD cells assessed as reduction in cell viability incubated for 48 hrs by CellTiter-Blue reagent based […] assay; type: functional; how it was run: as §1
[12] = Cytotoxicity against human MHH-ES cells assessed as reduction in cell viability incubated for 48 hrs by CellTiter-Blue reagent based […] assay; type: functional
TC-32 [13] = assay: Induction of apoptosis in human TC-32 cells assessed as PARP cleavage at 10 to 40 uM incubated for 48 hrs by western blot analysis; type: functional, cell-based; settings: dose 10-40 µM; how it was run: as §3
SAOS-2 = assay: Cytotoxicity against human SAOS-2 cells assessed as reduction in cell viability incubated for 48 hrs by CellTiter-Blue reagent based […] assay; type: functional; settings: SAOS-2, 48 h; how it was run: as §5
SJRH30 = assay: Cytotoxicity against human Rh30 cells assessed as reduction in cell viability incubated for 48 hrs by CellTiter-Blue reagent based […] assay; type: functional; settings: SJRH30, 48 h
U2OS [14] = assay: Cytotoxicity against human U2OS cells assessed as reduction in cell viability incubated for 48 hrs by CellTiter-Blue reagent based […] assay; type: functional; how it was run: as §5
U2OS [15] = assay: Induction of apoptosis in human U2OS cells assessed as increase in hypodiploid subG1 population at 10 to 40 uM incubated for 48 hrs by propidium iodide staining based flow cytometry; type: functional, cell-based; settings: dose 10-40 µM; how it was run: as §2
TC-32 [16] = assay: Induction of apoptosis in human TC-32 cells assessed as caspase-3 cleavage at 10 to 40 uM incubated for 48 hrs by western blot analysis; type: functional, cell-based; settings: dose 10-40 µM; how it was run: as §3
U-87 MG = assay: Cytotoxicity against human U-87 MG cells assessed as reduction in cell viability incubated for 48 hrs by CellTiter-Blue reagent based […] assay; type: functional, U-87MG ATCC; how it was run: as §1
A 172 = assay: Cytotoxicity against human A-172 cells assessed as reduction in cell viability incubated for 48 hrs by CellTiter-Blue reagent based […] assay; type: functional; settings: A 172, 48 h; how it was run: as §1
[17] = target: T2, CD99 antigen (Homo sapiens) (UniProt P14209); assay: Binding affinity to N-terminal biotin-tagged recombinant human CD99 extracellular domain (23 to 122 residues) expressed in Escherichia coli BL21(DE3) assessed as association rate constant by surface plasmon resonance analysis; how it was run: as §4
T2 sequence (whole entry): T1 sequence (P14209 whole entry)

TC-32 [18] = assay: Inhibition of DNA synthesis in human TC-32 cells assessed as induction of DNA damage by measuring gammaH2AX phosphorylation at 20 to 80 uM incubated for 6 hrs by western blot analysis; type: toxicity, cell-based; settings: tc-32, 6 h, dose 20-80 µM
How it was run: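 TC-32 cells treated 6 h at 20, 40 or 80 μM. Total lysates immunoblotted for H2A.X and Ser139-phosphorylated γH2A.X. Actin used as loading control and for normalization. Bands quantified by densitometry.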

HOS = assay: Cytotoxicity against human HOS cells assessed as reduction in cell viability incubated for 48 hrs by CellTiter-Blue reagent based […]; type: functional; how it was run: as §1
143B = assay: Cytotoxicity against human 143B cells assessed as reduction in cell viability incubated for 48 hrs by CellTiter-Blue reagent based […] assay; type: functional; how it was run: as §1
CD99 antigen [19] = target: T1, CD99 antigen; assay: Binding affinity to N-terminal biotin-tagged recombinant human CD99 extracellular domain (23 to 122 residues) expressed in Escherichia coli BL21(DE3) by surface plasmon resonance analysis; how it was run: as §4
HeLa = assay: Cytotoxicity against human HeLa cells assessed as reduction in cell viability incubated for 48 hrs by CellTiter-Blue reagent based […] assay; type: functional; how it was run: as §1
[20] = Cytotoxicity against human MG-63.3 cells assessed as reduction in cell viability incubated for 48 hrs by CellTiter-Blue reagent based […] assay; type: functional; settings: MG-63.3, 48 h; how it was run: as §1
U2OS [21] = assay: Induction of apoptosis in human U2OS cells assessed as caspase-3 cleavage at 4 to 16 uM incubated for 48 hrs by western blot analysis; type: functional, cell-based; settings: dose 4-16 µM
How it was run: (§6)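 U-2 OS cells treated 48 h at 4, 8 or 16 μM; total lysates immunoblotted for cleaved PARP and cleaved caspase 3, actin as loading and normalization control.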

U2OS [22] = assay: Induction of apoptosis in human U2OS cells assessed as PARP cleavage at 4 to 16 uM incubated for 48 hrs by western blot analysis; type: functional, cell-based; settings: dose 4-16 µM; how it was run: as §6
TC-32 [23] = assay: Induction of apoptosis in human TC-32 cells assessed as PARP cleavage at 4 to 16 uM incubated for 48 hrs by western blot analysis; type: functional, cell-based; settings: dose 4-16 µM
How it was run: (§7)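 TC-32 cells treated 48 h at 4, 8 or 16 μM; total lysates immunoblotted for cleaved PARP and cleaved caspase 3, actin as loading and normalization control; ECL imaging with densitometry.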

[24] = target: T2, CD99 antigen (Homo sapiens); assay: Binding affinity to CD99 in human TC71 cells assessed as protein stabilization at 80 uM incubated for 30 mins and measured at 51 to 99 degC by CETSA analysis; type: cell-based
How it was run: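 TC-71 cell lysate mixed with compound at 80 μM final, aliquots heated at various temperatures; thermally stable CD99 remaining in solution detected by western blot with anti-CD99 antibody and quantified by densitometry relative to untreated lysate.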

U2OS [25] = assay: Induction of apoptosis in human U2OS cells assessed as increase in hypodiploid subG1 population at 4 to 16 uM incubated for 48 hrs by propidium iodide staining based flow cytometry; type: functional, cell-based; settings: dose 4-16 µM
How it was run: (§8)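 Cells treated 48 h at 4, 8 or 16 μM, then adherent and floating cells pooled, fixed in ice-cold 70% ethanol 1 h, treated with RNase A 100 μg/mL, stained with propidium iodide 50 μg/mL for 1 h on ice. Sub-G1 fraction measured by flow cytometry.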

TC-32 [26] = assay: Induction of apoptosis in human TC-32 cells assessed as increase in hypodiploid subG1 population at 4 to 16 uM incubated for 48 hrs by propidium iodide staining based flow cytometry; type: functional, cell-based; settings: dose 4-16 µM; how it was run: as §8
TC-32 [27] = assay: Induction of apoptosis in human TC-32 cells assessed as caspase-3 cleavage at 4 to 16 uM incubated for 48 hrs by western blot analysis; type: functional, cell-based; settings: dose 4-16 µM; how it was run: as §7

Compound: Nc1nc(-c2cccnc2)nc2c1ncn2[C@@H]1O[C@H](CO)[C@@H](O)[C@@H]1F
- IC50 at 48 h [1]: > 368 µM
- Activity (TC-32 [2]): Active
- IC50 (PC-3): > 400 µM
- IC50 (A549): > 400 µM
- Activity (U2OS [3]): inactive
- IC50 [4]: 60 µM
- Kd (CD99 antigen [5]): 598.2 10^-6/s
- IC50 [6]: 45.1 µM
- IC50 [7]: 60 µM
- IC50 (TC-32 [8]): 58.7 µM
- IC50 [9]: 60 µM
- Activity (U2OS [10]): inactive
- IC50 [11]: 19.9 µM
- IC50 (RD): > 400 µM
- IC50 [12]: 60 µM
- Activity (TC-32 [13]): Active
- IC50 (SAOS-2): ≥ 400 µM
- IC50 (SJRH30): > 368 µM
- IC50 (U2OS [14]): ≥ 400 µM
- Activity (U2OS [15]): inactive
- Activity (TC-32 [16]): Active
- IC50 (U-87 MG): > 400 µM
- IC50 (A 172): > 400 µM
- Ka [17]: 335 M⁻¹ s⁻¹
- Activity (TC-32 [18]): Non-Toxic
- IC50 (HOS): > 400 µM
- IC50 (143B): > 368 µM
- Kd (CD99 antigen [19]): 1.8 µM
- IC50 (HeLa): > 400 µM
- IC50 [20]: > 368 µM

Compound: Nc1nc(Cl)nc2c1ncn2[C@@H]1O[C@H](COC(C(=O)O)C(=O)O)[C@@H](O)[C@@H]1F
- IC50 at 48 h [1]: > 341 µM
- Activity (U2OS [21]): inactive
- IC50 (PC-3): > 400 µM
- IC50 (A549): > 400 µM
- IC50 [4]: 27 µM
- Kd (CD99 antigen [5]): 2467 10^-6/s
- IC50 [6]: 27 µM
- IC50 [7]: 27 µM
- IC50 (TC-32 [8]): 27 µM
- IC50 [9]: 27 µM
- Activity (U2OS [22]): inactive
- Activity (TC-32 [23]): Active
- IC50 [11]: 5.17 µM
- IC50 (RD): > 400 µM
- IC50 [12]: 27 µM
- Activity [24]: Active
- IC50 (SAOS-2): ≥ 400 µM
- IC50 (SJRH30): > 341 µM
- Activity (U2OS [25]): inactive
- IC50 (U2OS [14]): ≥ 400 µM
- Activity (TC-32 [26]): Active
- IC50 (U-87 MG): > 400 µM
- IC50 (A 172): > 341 µM
- Ka [17]: 1700 M⁻¹ s⁻¹
- IC50 (HOS): > 400 µM
- IC50 (143B): > 341 µM
- Activity (TC-32 [27]): Active
- Kd (CD99 antigen [19]): 1.5 µM
- IC50 (HeLa): > 400 µM
- IC50 [20]: > 341 µM
